Assay results reported in ChEMBL document CHEMBL4765297, “In silico/in vitro screening and hit evaluation identified new phenothiazine anti-prion derivatives” (Eur J Med Chem, 2020).
Calls of active or inactive are those of the source.

How the values were obtained:
[1] = system: ScN2a; test: Anti-prion activity against RML prion protein in mouse N2a cells assessed as Scrapie prion protein level at 1 uM in absence of proteinase K by Western blotting analysis relative to control; type: cell-based
How it was run: (§1)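 ScN2a or ScGT1 cells chronically infected with RML or 22L prions (N2a in MEM/10% FBS; GT1 in DMEM/10% FBS) treated 4 days with compound (DMSO stock diluted in EtOH, then medium; final DMSO ≤0.1%). Immunoblot with anti-PrP Fab W226, ECL, densitometry, normalized to untreated control (100%).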

[2] = system: ScN2a; test: Anti-prion activity against RML prion protein in mouse N2a cells assessed as Scrapie prion protein level at 1 uM in presence of proteinase K by Western blotting analysis relative to control; type: cell-based; how it was run: as §1
[3] = system: N2a; test: Cytotoxicity against mouse N2a cells assessed as reduction in cell viability incubated for 3 hrs by MTT assay; type: cell-based
How it was run: (§2)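 N2a, ScN2a, GT1 or ScGT1 cells seeded (2.5×10^4/mL MEM for N2a lines; 3×10^4/mL DMEM for GT1 lines), settled 1 day. Treated at 0.1, 1 and 10 µM for 5 days at 37 °C, 5% CO2. Read-outs: MTT (5 mg/mL, 3 h, DMSO/2-propanol solubilization, A590); CCK-8 (4 h, A450); calcein-AM (2.5 µM added, 30 min, 492/525 nm). Viability threshold 80%.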

[4] = system: N2a; test: Cytotoxicity against mouse N2a cells assessed as reduction in cell viability incubated for 30 mins by Calcein assay; type: cell-based; settings: 0.5 h; how it was run: as §2
[5] = system: N2a; test: Cytotoxicity against mouse N2a cells assessed as reduction in cell viability incubated for 4 hrs by CCK-8 assay; type: cell-based; how it was run: as §2
[6] = system: N2a; test: Anti-prion activity in mouse N2a cells assessed as effect on localization of cell membrane at 4 uM by immunofluorescence staining assay; type: functional, cell-based
How it was run: (§3)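 N2a cells on poly-lysine coverslips treated with 0.4 or 4 µM. Chilled on ice 15 min, live surface staining with W226 (1:200) 20 min on ice, then fixed in 4% PFA and blocked in 7% goat serum. Alexa488 anti-mouse secondary 1 h, DAPI counterstain, confocal imaging of surface PrPC.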

[7] = system: ScGT1; test: Anti-prion activity against RML prion protein in mouse ScGT1 cells assessed as Scrapie prion protein level at 4 uM in presence of proteinase K by Western blotting analysis relative to control; type: cell-based; how it was run: as §1
[8] = system: ScN2a; test: Anti-prion activity in mouse ScN2a cells at 1:5 Prp to compound concentration in absence of proteinase K by Western blotting analysis relative to control; type: functional
How it was run: (§4)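 Filtered through 3 kDa centrifugal membrane; filtrate (or compound alone, with or without filtration) given to ScN2a cells 4 days. PK-digested/undigested lysates immunoblotted with W226; three independent experiments, control normalized to 100%.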

[9] = Anti-prion activity against RML prion protein in mouse ScN2a cells in presence of proteinase K by Western blotting analysis; type: cell-based
How it was run: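 ScN2a-RML cells treated 4 days with 8 concentrations from 0 to 4 µM. Lysates PK-digested (10 µg PK, 1 h, 37 °C) and ultracentrifuged. Pellets denatured in 8 M GdnHCl and coated on ELISA plates overnight at 4 °C. Detection with W226 (1.5 µg/mL), HRP secondary and TMB, A450. IC50 taken from the dose-response curve, with Western blot confirmation.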

[10] = system: ScGT1; test: Anti-prion activity against 22L prion protein in mouse ScGT1 cells assessed as Scrapie prion protein level at 4 uM in absence of proteinase K by Western blotting analysis relative to control; type: cell-based; how it was run: as §1
[11] = system: ScN2a; test: Anti-prion activity in mouse ScN2a cells at 2:1 Prp to compound concentration in absence of proteinase K by Western blotting analysis relative to control; type: functional; how it was run: as §4
[12] = system: ScN2a; test: Anti-prion activity in mouse ScN2a cells at 1N in presence of proteinase K by Western blotting analysis relative to control; type: functional; how it was run: as §4
[13] = system: N2a; test: Anti-prion activity in mouse N2a cells assessed as effect on localization of cell membrane at 0.4 uM by immunofluorescence staining assay; type: functional, cell-based; how it was run: as §3
[14] = system: ScN2a; test: Anti-prion activity in mouse ScN2a cells in absence of proteinase K by Western blotting analysis relative to control; type: functional; how it was run: as §1
[15] = system: ScN2a; test: Anti-prion activity in mouse ScN2a cells at 1:1 Prp to compound concentration in presence of proteinase K by Western blotting analysis relative to control; type: functional; how it was run: as §4
[16] = system: ScN2a; test: Anti-prion activity against RML prion protein in mouse ScN2a cells assessed as Scrapie prion protein level at 4 uM in presence of proteinase K by Western blotting analysis relative to control; type: cell-based; how it was run: as §1
[17] = system: ScN2a; test: Anti-prion activity against 22L prion protein in mouse ScN2a cells assessed as Scrapie prion protein level at 4 uM in absence of proteinase K by Western blotting analysis relative to control; type: cell-based; how it was run: as §1
[18] = system: ScN2a; test: Cytotoxicity against mouse ScN2a cells upto 10 uM; type: cell-based; how it was run: as §2
[19] = system: ScN2a; test: Anti-prion activity in mouse ScN2a cells at 1N in absence of proteinase K by Western blotting analysis relative to control; type: functional; how it was run: as §4
[20] = system: ScN2a; test: Anti-prion activity in mouse ScN2a cells at 1:5 Prp to compound concentration in presence of proteinase K by Western blotting analysis relative to control; type: functional; how it was run: as §4
[21] = system: ScN2a; test: Anti-prion activity in mouse ScN2a cells in presence of proteinase K by Western blotting analysis relative to control; type: functional; how it was run: as §1
[22] = system: ScN2a; test: Anti-prion activity in mouse ScN2a cells at 2:1 Prp to compound concentration in presence of proteinase K by Western blotting analysis relative to control; type: functional; how it was run: as §4
[23] = system: ScN2a; test: Anti-prion activity in mouse ScN2a cells at 1:1 Prp to compound concentration in absence of proteinase K by Western blotting analysis relative to control; type: functional; how it was run: as §4
[24] = system: ScN2a; test: Anti-prion activity against 22L prion protein in mouse ScN2a cells assessed as Scrapie prion protein level at 4 uM in presence of proteinase K by Western blotting analysis relative to control; type: cell-based; how it was run: as §1
[25] = system: ScGT1; test: Anti-prion activity against RML prion protein in mouse ScGT1 cells assessed as Scrapie prion protein level at 4 uM in absence of proteinase K by Western blotting analysis relative to control; type: cell-based; how it was run: as §1
[26] = system: ScN2a; test: Anti-prion activity in mouse ScN2a cells at 1:2 Prp to compound concentration in absence of proteinase K by Western blotting analysis relative to control; type: functional; how it was run: as §4
[27] = system: ScGT1; test: Anti-prion activity against 22L prion protein in mouse ScGT1 cells assessed as Scrapie prion protein level at 4 uM in presence of proteinase K by Western blotting analysis relative to control; type: cell-based; how it was run: as §1
[28] = system: ScN2a; test: Anti-prion activity against RML prion protein in mouse ScN2a cells assessed as Scrapie prion protein level at 4 uM in absence of proteinase K by Western blotting analysis relative to control; type: cell-based; how it was run: as §1
[29] = system: ScN2a; test: Anti-prion activity in mouse ScN2a cells at 1:2 Prp to compound concentration in presence of proteinase K by Western blotting analysis relative to control; type: functional; how it was run: as §4

For `Cn1c(CSc2ccnc3cc(Cl)ccc23)nnc1SCC(=O)N1CCN(c2ccccc2)CC1`, the Activity [1] was 85.8%, the Activity [2] was 88% and the Activity [3] was “Non-Toxic”. The Activity [4] was “Non-Toxic” and the Activity [5] was “Non-Toxic”.
In the case of `CCc1ccc(CNC(=O)CSc2c3c(nc4cc(Cl)ccc24)CCCC3)cc1`, the Activity [1] is reported as 83.5%, the Activity [2] is reported as 77.1% and the Activity [3] is reported as “Non-Toxic”. The Activity [4] was “Non-Toxic” and the Activity [5] was “Non-Toxic”.
In the case of `C/C(=N\Nc1ccnc2cc(Cl)ccc12)c1ccc2c(c1)N(CCN1CCOCC1)c1ccccc1S2`, the Activity [1] is reported as 95.3% and the Activity [2] is reported as 70.3%.
With `Cc1cc(/C=N/Nc2ccnc3cc(Cl)ccc23)c(C)cc1/C=N/Nc1ccnc2cc(Cl)ccc12` the Activity [1] was 63.8%, the Activity [2] was 70.9% and the Activity [3] was “Non-Toxic”. For the same compound, the Activity [4] was “Non-Toxic” and the Activity [5] was “Non-Toxic”.
For `C/C(=N\Nc1ccnc2cc(Cl)ccc12)c1ccc2c(c1)N(CCCN(C)C)c1ccccc1S2`, the Activity [1] was 68.7% and the Activity [2] was 11.9%.
`C/C(=N\Nc1ccnc2cc(Cl)ccc12)c1ccc2c(c1)N(CCN(C)C)c1ccccc1S2` showed an Activity [1] of 60.2% and an Activity [2] of 8.6%.
Compound `C/C(=N\Nc1ccnc2cc(Cl)ccc12)c1ccc2c(c1)N(CCN1CCCCC1)c1ccccc1S2` has an Activity [1] of 70.2% and an Activity [2] of 13.6%.
For `COC(=O)c1ccc(COc2ccc(/C=N/Nc3ccnc4cc(Cl)ccc34)cc2OC)cc1`, the Activity [1] was 95.6%, the Activity [2] was 82.3% and the Activity [3] was “Non-Toxic”. For the same compound, the Activity [4] was “Non-Toxic” and the Activity [5] was “Non-Toxic”.
With `O=C(Nc1ccc(Oc2ccccc2)cc1)c1cc2cc3ccc(Cl)cc3nc2o1` the Activity [1] was 92.6%, the Activity [2] was 109% and the Activity [3] was “Non-Toxic”. The Activity [4] was “Non-Toxic” and the Activity [5] was “Non-Toxic”.
For `Cn1c(=O)c2cc(C(=O)N3CCC(Cc4ccccc4)CC3)sc2c2ccc(Cl)cc21`, the Activity [1] was 99.6%, the Activity [2] was 82.4% and the Activity [3] was “Non-Toxic”. The Activity [4] was “Non-Toxic” and the Activity [5] was “Non-Toxic”.
With `Cn1c(=O)c2cc(C(=O)Nc3ccc(Oc4ccccc4)cc3)sc2c2ccc(Cl)cc21` the Activity [1] was 92.5%, the Activity [2] was 94.4% and the Activity [3] was “Non-Toxic”. The Activity [4] was “Non-Toxic” and the Activity [5] was “Non-Toxic”.
Work on `C/C(=N\Nc1ccnc2cc(Cl)ccc12)c1ccc2c(c1)N(CCN1CCN(C)CC1)c1ccccc1S2` yielded an Activity [1] of 55.9% and an Activity [2] of 4.4%.
In the case of `COc1ccc2nc(NC(=O)c3cc4c(=O)n(C)c5cc(Cl)ccc5c4s3)sc2c1`, the Activity [1] is reported as 69.1%, the Activity [2] is reported as 85.4% and the Activity [3] is reported as “Non-Toxic”. The Activity [4] was “Non-Toxic” and the Activity [5] was “Non-Toxic”.
In the case of `C/C(=N\Nc1ccnc2cc(Cl)ccc12)c1ccc2c(c1)Nc1ccccc1S2`, the Activity [6] is reported as “inactive”, the Activity [7] is reported as 12.3% and the Activity [8] is reported as 41%. It also gave an IC50 [9] of 420 nM, an Activity [10] of 39.2% and an Activity [11] of 114.4%. The Activity [1] was 55.7%, the Activity [12] was 22.6% and the Activity [13] was “inactive”. The Activity [14] was 48.8%, the Activity [2] was 35.6% and the Activity [15] was 90.1%. For the same compound, the Activity [16] was 9.4%, the Activity [17] was 48.7% and the Activity [18] was “Non-Toxic”. The Activity [3] was “Non-Toxic”, the Activity [19] was 51.7% and the Activity [20] was 13.6%. The Activity [21] was 25.2%, the Activity [4] was “Non-Toxic” and the Activity [22] was 108.2%. For the same compound, the Activity [23] was 117.6%, the Activity [24] was 5.1% and the Activity [25] was 42%. The Activity [26] was 98.4%, the Activity [27] was 11% and the Activity [5] was “Non-Toxic”. For the same compound, the Activity [28] was 62.1% and the Activity [29] was 65.7%.
With `CCOc1ccc(CNC(=O)CSc2c3c(nc4cc(Cl)ccc24)CCCC3)cc1` the Activity [1] was 110%, the Activity [2] was 102% and the Activity [3] was “Non-Toxic”. For the same compound, the Activity [4] was “Non-Toxic” and the Activity [5] was “Non-Toxic”.
